Like-named read-outs stand apart in the source and are kept apart here.
B1: OVA: chicken egg OVA control protein (protein, UniProt P01012 2-386, looked up)
Ovalbumin: GSIGAASMEFCFDVFKELKVHHANENIFYCPIAIMSALAMVYLGAKDSTRTQINKVVRFDKLPGFGDSIEAQCGTSVNVHSSLRDILNQITKPNDVYSFSLASRLYAEERYPILPEYLQCVKELYRGGLEPINFQTAADQARELINSWVESQTNGIIRNVLQPSSVDSQTAMVLVNAIVFKGLWEKAFKDEDTQAMPFRVTEQESKPVQMMYQIGLFRVASMASEKMKILELPFASGTMSMLVLLPDEVSGLEQLESIINFEKLTEWTSSNVMEERKIKVYLPRMKMEEKYNLTSVLMAMGITDVFSSSANLSGISSAESLKISQAVHAAHAEINEAGREVVGSAEAGVDAASVSEEFRADHPFLFCIKHIATNAVLFFGRCVSP

Tests used:
[1] = tested on: ABLE T cells (LACK-specific TCR-transgenic); test: Stimulation of ABLE T cells in vitro by peptides; format: cell-based, mouse
Outline: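 Single-cell suspensions (red cells lysed) from spleen and lymph node of BALB/c ABLE TCR-Cα0 mice supplied both T cells and APC. They were plated at 10^6 cells/well in duplicate in RPMI 1640 with 10% heat-inactivated FCS, glutamine, pyruvate and β2-ME, with test peptides over a concentration range. At 48 h, supernatants went to sandwich ELISA against recombinant standards. Wells were then pulsed with 1 μCi [3H]thymidine and harvested 18 h later.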

[2] = tested on: ABLE T cells (LACK-specific TCR-transgenic); test: T cell antagonism assay; format: cell-based, mouse; details: for Inhibitory (antagonist) activity, overall: 0.1–100 μM, proliferation, IL-4 and IFN-γ
Outline: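 T cells: CD4+ cells enriched from BALB/c ABLE TCR-Cα0 spleen and lymph node by antibody/complement depletion (80% Vβ4+). APC: BALB/c TCR-Cα0 spleen cells, prepulsed 2 h at 37°C with 0.2 μM wild-type LACK peptide, washed, irradiated, then 2 h at 37°C with test peptide up to 100 μM (OVA323–336 control). 1.6 × 10^5 T cells/well were added. Cytokines were read by ELISA at 48 h; [3H]thymidine uptake over 48–66 h. Values are % inhibition versus prepulsed APC without added peptide.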

L. major LV39 [3] = tested on: L. major LV39; parameters: species or system Leishmania major; details: in vivo
[4] = tested on: Vβ4+ T cells of ABLE TCR-Cα^0 mice; details: mouse, in vivo
L. major LV39 [5] = tested on: L. major LV39; parameters: species or system Leishmania major; details: in vivo; remark: listed apart in the source
[6] = tested on: popliteal lymph node CD4+ T cells; details: mouse, in vivo
[7] = APC prepulsed with LACK peptide, 48 h ELISA

Molecule	IL-4 production by ABLE T cells ([1]; 48 h supernatants, ELISA, detection limit 50 pg/ml)	IFN-γ production by ABLE T cells ([1]; 48 h supernatants, ELISA, detection limit 1 ng/ml)	Concentration without proliferation of ABLE T cells (highest tested) ([1]; no proliferation even at concentrations up to 4 μM, [3H]thymidine) [µM]	Inhibitory (antagonist) activity, overall [2]	Inhibition of IFN-γ production [2, 7]	Inhibition of IL-4 production [2, 7]	Protection (L. major LV39 [3])	Total number of transgenic T cells in draining lymph nodes [4]	Protection (L. major LV39 [5])	Proliferation induced by LACK epitopes [6]
ICFSPSLENPIVVSGSWD [LACK-N164]	neither cytokine was detected	neither cytokine was detected	> 4	preferentially inhibited IL-4 production by ABLE T cells	inhibited consistently less	inhibited comparably to the LACK-K164 peptide	Subgroups of resistant and susceptible mice occurred	–	–	–
ISQAVHAAHAEINE [OVA323–336, reference compound]	–	–	–	no inhibitory activity	–	–	–	–	–	–
B1	–	–	–	–	–	–	–	2.9 × 10^5	in contrast to the LACK deletion mutant or OVA controls	No proliferation was induced
